12 compounds from ChEMBL document CHEMBL1151815, “Amides and benzenoids from Zanthoxylum ailanthoides with inhibitory activity on superoxide generation and elastase release by neutrophils” (J Nat Prod, 2009) can be followed below.

The structures appear in SMILES notation. Converted amounts (≈) assume the structure as drawn.

As a reminder, the IC50 is the concentration at which inhibition is half-maximal. Broadly, the inhibition is the share of the control response that was lost under treatment.

Holding throughout (settings): Neutrophil
Assay [1] can be described thus: Antiinflammatory activity against human neutrophils assessed as inhibition of fMLP/CB-induced superoxide anion generation. The class given is functional, cell-based. The essentials:
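Neutrophils (6 × 10^5/mL, dextran/Ficoll-isolated from healthy adults) with 0.5 mg/mL ferricytochrome c and 1 mM Ca2+, 2 min at 37 °C, compound or DMSO 5 min, cytochalasin B (1 µg/mL) 3 min, then fMLP 100 nM 10 min. SOD-inhibitable (100 U/mL) cytochrome c reduction at 550 nm, extinction coefficient 21.1/mM/10 mm; n = 4, mean ± SEM.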

Assay [2] is described as follows: Antiinflammatory activity against human neutrophils assessed as inhibition of fMLP/CB-induced elastase release. In kind it is functional, cell-based. The essentials: (§1)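 Human neutrophils from healthy adult volunteers' venous blood, isolated by dextran sedimentation, Ficoll Hypaque gradient and hypotonic erythrocyte lysis, held in Ca2+-free HBSS pH 7.4 at 4 °C. Cells (6 × 10^5/mL) with MeO-Suc-Ala-Ala-Pro-Val-p-nitroanilide (100 µM) equilibrated 2 min at 37 °C, compound 5 min, then fMLP (100 nM)/cytochalasin B (0.5 µg/mL). A405 monitored continuously; n = 4, mean ± SEM.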

Assay [3] in a line: Antiinflammatory activity against human neutrophils assessed as inhibition of fMLP/CB-induced elastase release at 10 ug/ml. In kind it is functional. The essentials:
as §1

Regarding `COc1ccc(CCN(C)C(=O)c2ccccc2)cc1`, the half-maximal inhibitory concentration (IC50) turned out to be 8.49 µg/mL (≈ 31.5 µM) in assay [1] and 7.48 µg/mL (≈ 27.8 µM) in assay [2].

Consider `CC(=O)/C=C/C=C/C(=O)NCC(C)C`, for which the IC50 was determined as 4.2 µg/mL (≈ 21.5 µM) in assay [1] and 6.2 µg/mL (≈ 31.8 µM) in assay [2].

`COc1ccc(CCN(C)C(=O)/C=C/c2ccc(O)cc2)cc1` [AILANTHAMIDE]: the IC50 in assay [1] was determined as 3.71 µg/mL (≈ 11.9 µM); in assay [2], 4.23 µg/mL (≈ 13.6 µM).

With `COc1c(O)ccc2c1cnc1c3cc4c(cc3ccc21)OCO4` [DECARINE], the IC50 was 1.29 µg/mL (≈ 4.04 µM) in assay [1] and 1.94 µg/mL (≈ 6.08 µM) in assay [2].

Consider `c1ccc2c(c1)[I+]c1ccccc1-2` [DIPHENYLENEIODONIUM], for which the IC50 in assay [1] came to 0.54 µg/mL.

As to `COc1cc(C(=O)C(CO)c2ccc(O)c(OC)c2)ccc1O` (configuration not stated) [EVOFOLIN B], the half-maximal inhibitory concentration (IC50) in assay [1] came to 5.34 µg/mL (≈ 16.8 µM); in assay [2] it was 6.15 µg/mL (≈ 19.3 µM).

Take `COc1c2ccoc2nc2c(OC)cccc12` [GAMMA-FAGARINE]: the IC50 in assay [1] is 7.17 µg/mL (≈ 31.3 µM). The inhibition at 10 µg/mL in assay [3] is 19.1%.

Consider `O=C1OC[C@H](Cc2ccc3c(c2)OCO3)[C@H]1Cc1ccc2c(c1)OCO2` [HINOKININ], for which, in assay [1], the concentration for half-maximal inhibition (IC50) was determined as 0.6 µg/mL (≈ 1.69 µM). In addition, the inhibition at 10 µg/mL in assay [3] came out at 24.7%.

As to `O=S(=O)(F)Cc1ccccc1` [PHENYLMETHYLSULFONYLFLUORIDE], the half-inhibitory concentration (IC50) in assay [2] was found to be 35.2 µg/mL (≈ 202 µM).

As to `COc1cc2ccc(=O)oc2cc1OC` [SCOPARONE], in assay [1], the 50% inhibitory concentration (IC50) was found to be 8.25 µg/mL (≈ 40 µM). Also, the inhibition at 10 µg/mL in assay [3] stood at 43.1%.

On to `c1cc2c(cc1[C@H]1OC[C@H]3[C@@H]1CO[C@@H]3c1ccc3c(c1)OCO3)OCO2` [SESAMIN], for which the 50% inhibitory concentration (IC50) in assay [1] was found to be 4.3 µg/mL (≈ 12.1 µM); in assay [2] it was 1.38 µg/mL (≈ 3.89 µM).

On to `CC1(C)C=Cc2cc3ccc(=O)oc3cc2O1` [XANTHYLETIN], for which the half-maximal inhibitory concentration (IC50) in assay [1] came out at 4.1 µg/mL (≈ 18 µM); in assay [2] it was 5.53 µg/mL (≈ 24.2 µM).
